# Source: PubChem BioAssay (several laboratories)
# In the library only some 5.1% were active in any assay of this set; here they are far more common.
# BAP1 inh: inhibitors of human BAP1 deubiquitinase | Q92560 | recombinant BAP1, Ub-AMC hydrolysis fluorescence kinetic; active compounds read low | calls only at 20 µM | actives 0.48% (n = 72,000) | AID 436;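 active = activity remaining at or below 50% of control, provided the compound also passes the data quality filters; inactive = the rest, including low values that fail the filters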;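 note: 100% = DMSO wells rate and 0% = substrate alone blank rate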
# M1 ag: M1 muscarinic receptor agonism. CHO-M1 cells, Fluo-4 calcium fluorescence, agonist mode; active compounds read high. actives 3% (n = 64,000). B-score at 10 µM;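 active = fluorescence rise, raw or as B-score row- and column-corrected plate score, outside the 99.7% band of its plate's samples, either direction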
# Hsp90 inh: displaces geldanamycin probe from tumor Hsp90 | P07900 | NCI-N417 lysate Hsp90, Cy3B-geldanamycin FP displacement | inhibition, % at 30 µM | actives 0.35% (n = 64,000);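 active = inhibition above 50%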;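 note: 0% = tracer plus lysate wells and 100% = tracer alone without lysate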
# E coli WT exp: growth inhibitors of E. coli BW25113 wild type | growth inhibition, % at 100 µM | AID 710 | actives 0.15% (n = 98,000) | OD600 absorbance;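 active = growth inhibition above about 50% at one test dose, limit read from the data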;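 note: growth measured after 20 h incubation at 37 °C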
# Ecoli tolC: E. coli tolC mutant growth inhibition | E. coli BW25113 tolC mutant growth, OD615 | growth inhibition, % at 10 µM (by protocol) | actives 2.2% (n = 65,000) | AID 573;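 active = growth inhibition at or above a cutoff equal to the mean over every tested compound plus 3 SD, cut at about 60% in these data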;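 note: growth measured after 20 h incubation at 37 °C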
#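 Test system: tolC-deleted E. coli BW25113 | Medium: LB with kanamycin 50 µg/mL | Compound dosing: Single concentration, 10 µM final per compound | Schedule: 37 °C, 20 h exposure | Measured by: OD at 615 nm | Evaluation: Percent growth inhibition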
# M1 antag: M1 muscarinic receptor (rat) antagonism. P08482. CHO-M1 cells, Fluo-4 calcium, ACh EC80 antagonist mode; active compounds read low. B-score at 10 µM. actives 3.4% (n = 64,000);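 active = calcium fluorescence response, raw or row-and-column corrected B-score, differing from the plate sample mean either way at a set confidence level, mostly lower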
# Target sequence (P08482 whole entry, looked up): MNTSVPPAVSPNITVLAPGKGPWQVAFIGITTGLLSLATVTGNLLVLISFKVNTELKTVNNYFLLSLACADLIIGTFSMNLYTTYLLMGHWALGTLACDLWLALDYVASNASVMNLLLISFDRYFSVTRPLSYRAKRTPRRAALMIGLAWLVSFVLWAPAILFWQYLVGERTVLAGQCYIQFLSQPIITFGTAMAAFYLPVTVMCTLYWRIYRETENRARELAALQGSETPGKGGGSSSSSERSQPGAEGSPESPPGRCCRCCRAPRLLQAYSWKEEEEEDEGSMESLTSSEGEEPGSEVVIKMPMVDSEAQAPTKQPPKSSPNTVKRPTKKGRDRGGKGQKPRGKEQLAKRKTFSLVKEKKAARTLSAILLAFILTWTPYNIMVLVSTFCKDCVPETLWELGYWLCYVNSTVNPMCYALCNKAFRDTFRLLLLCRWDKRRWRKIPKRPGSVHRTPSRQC
# M1 antag confirm: M1 muscarinic receptor (rat) antagonism, confirmed; shares compounds with M1 antag; CHO-M1 cells, Fluo-4 calcium, ACh EC80 antagonism; active compounds read low; calcium response (max-min fluorescence) at 10 µM; actives 43% (n = 1,700);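 active = calcium response below the same-plate mean of wells given acetylcholine alone at its 80%-effect dose, minus 3 SD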;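 note: raw fluorescence intensity difference in arbitrary instrument units and not normalized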
# mGluR4 antag: mGluR4 (human) activity, M1 antagonist secondary assay; fluorescence response (max-min) at 10 µM; actives 0.9% (n = 1,700); AID 678; shares compounds with M1 antag; CHO-mGluR4 calcium flux, Fluo-4 fluorescence, glutamate EC80; active compounds read low;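 active = fluorescence response below the plate's average for near-maximal glutamate wells, less 3 SD of those wells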;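 note: raw unnormalized fluorescence span taken in the window right after glutamate addition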
# An asterisk follows results filed as active; i = inactive; . = no result shown.
SMILES,BAP1 inh,M1 ag,Hsp90 inh,E coli WT exp,Ecoli tolC,M1 antag,M1 antag confirm,mGluR4 antag
COc1ccc(/C(CC2(O)C(=O)Nc3ccccc32)=N\O)cc1 (stereo not given),i,0.37,1,-7,6,-2.5*,585,233
CCCNS(=O)(=O)c1ccc(CCC(=O)N2CCC(C)CC2)cc1,i,0.04,-1,-3,13,-2*,643,253
O=S(=O)(c1ccc(C=Cc2ccc(Cl)cc2)cc1)N1CCCC1,i,.,.,.,.,.,.,.
Cn1c(CCN2CCCCC2)nc2cc(NS(=O)(=O)c3ccccc3)ccc21,i,0.085,-5,-1,-6,-5.2*,448*,239
CC(C)=C1C2C=CC1C1C(=O)N(c3cccc(Cl)c3)C(=O)C21 (stereo not given),i,.,.,.,.,.,.,.
CC1CCN(Cc2ccc(NC(=O)C3CCN(c4nnc(-n5cccc5)s4)CC3)cc2)CC1,i,-0.72,-4,0,6,-13*,15*,220
O=C1c2ccccc2C(=O)c2cc(I)ccc21,i,.,.,.,.,.,.,.
O=C(Nc1nc2ccc(Br)cc2s1)c1ccc(Cl)cc1,i,.,.,.,.,.,.,.
Cc1nc(N2CCN(Cc3ccc4c(c3)OCO4)CC2)nc2c1C(=O)CC(c1ccco1)C2 (stereo not given),i,0.43,0,-12,51,1.2,.,.
Cc1ccc(NC(=O)Cn2cccc2)c(Br)c1,i,0.37,-2,-1,1,-2.9*,566,247
CN(C)CCn1c(=S)[nH]c2ccccc2c1=O,.,.,.,-2,.,.,.,.
COc1ccc(CNC(=O)NCc2ccc(OC)c(OC)c2)cc1OC,i,-1.4,-4,-2,-3,-2.4*,524,206
O=C1c2cccc3c(N4CCCCC4)ccc(c23)C(=O)N1CCCOC(=O)C12CC3CC(CC(C3)C1)C2,i,.,.,.,.,.,.,.
COc1ccc(NC(=O)C2CCCCN2N)cc1OCC(C)C (stereo not given),.,.,.,5,.,.,.,.
Cc1ccnc2nc(C(=O)Nc3ccc4c(c3)OCO4)nn12,.,.,.,1,.,.,.,.
Cc1cc(NC(=O)CN2CCN(Cc3ccccc3)CC2)nc2c1c(=O)oc1ccccc12,i,-0.76,-4,.,3,-2.4*,499,204
COc1ccc(-c2[nH]c(-c3cccc(OC)c3)nc2SCC(=O)NCc2ccco2)cc1,i,-1.1,-1,-23,67*,-3.1*,574,210
Cc1ccc(Cn2c(SCCN3CCCCC3)nc3c2c(=O)[nH]c(=O)n3C)cc1,i,0.015,-2,5,-3,-1.9*,457*,232
COc1ccc(NC(=O)N(CCc2ccccc2)Cc2cc3c(C)cc(C)cc3[nH]c2=O)cc1,.,.,.,0,.,.,.,.
COc1cccc(Nc2nc(Cl)ccc2[N+](=O)[O-])c1,i,.,.,.,.,.,.,.
c1ccc(Oc2cccc(NC3=NCCC3)c2)cc1,i,-0.76,-4,5,0,-3.5*,393*,265
COC(=O)c1sc2ccccc2c1NC(=O)c1ccccc1Br,i,.,.,.,.,.,.,.
CCOC(=O)c1c(Cl)nc2c(Br)cc(N)c3c2c1-c1ccccc1C3=O,i,.,.,.,.,.,.,.
O=C(Nc1ccc2nc(-c3cccs3)c(-c3cccs3)nc2c1)N1CCOCC1,i,0.16,-9,-7,17,-12*,138*,206
Cc1ccc(-c2nnc(N3CCN(C(=O)c4ccco4)CC3)c3ccccc23)cc1,i,1.6,0,-4,32,-6.9*,209*,206
SMILES,BAP1 inh,M1 ag,Hsp90 inh,E coli WT exp,Ecoli tolC,M1 antag,M1 antag confirm,mGluR4 antag
Cc1ccc([N+](=O)[O-])cc1N1COc2ccc3ccccc3c2C1,i,.,.,.,.,.,.,.
OC(COc1ccc(OCc2ccccc2)cc1)CN1CCCCC1 (stereo not given),i,-1.4,-5,7,-3,-6.6*,358*,249
CCOC(=O)N1CCN(C(=O)c2ccc3c(c2)sc2nc(-c4ccc(OC)cc4)cn23)CC1,i,.,0,-4,0,.,.,.
CCCS(=O)(=O)N1CCC(C(=O)NCCN2CCC(Cc3ccccc3)CC2)CC1,i,-0.61,-3,8,-15,-4.6*,467*,233
Cc1nnc(SCC(=O)Nc2ccc(S(=O)(=O)N3CCCC3)cc2)n1N,i,-0.033,0,-1,11,-4.7*,276*,241
COc1ccc(C2=NC(C(F)(F)F)(C(F)(F)F)N=C(N3CCCCC3)O2)cc1,i,.,.,.,.,.,.,.
Cn1c(N2CCN(c3ccccn3)CC2)nc2c1c(=O)n(Cc1ccc(Cl)cc1)c(=O)n2C,i,0.71,-2,-14,6,-2.2*,619,250
O=C(NC1CCCCCCC1)c1ccccc1O,i,-0.22,-5,12,83*,-2.2*,607,268
COc1ccc(Nc2nc(-c3cccs3)cs2)c(OC)c1,.,.,.,-11,.,.,.,.
CSC1=NCCN1C(=O)c1c(F)cccc1F,i,0.55,1,0,-15,-3.1*,641,250
CCSCCOC(=O)C1=C(C)NC2=C(C(=O)CC(C)(C)C2)C1c1ccc(OC)cc1OC (stereo not given),i,.,.,.,.,.,.,.
COc1cccc(OC)c1OCc1cc(C2C3CCCC=C3C(C#N)=C(N)C2(C#N)C#N)c(C)cc1C (stereo not given),.,.,.,0,.,.,.,.
N#Cc1cccc(N=c2oc3ccc(Br)cc3cc2-c2nc3ccccc3[nH]2)c1,i,.,.,.,.,.,.,.
COc1cc(NCCN(CC(C)C)CC(C)C)c2ncccc2c1,.,.,22,.,.,.,.,.
C=CCn1c(SCCN2CCCCC2)nc2c1c(=O)[nH]c(=O)n2C,i,0.032,-1,5,11,-2.7*,468,203
O=C(CN1CCN(C(c2ccccc2)c2ccccc2)CC1)N1CCOCC1,i,-0.021,0,6,-18,-19*,179*,246
COC(=O)c1[nH]c2cccc(Cl)c2c1NC(=O)CN(C)C1CCCCC1,i,1.2,-7,11,15,-1.8*,367*,180
NC(=O)c1ccc[n+](CC(=O)c2cc3ccccc3oc2=O)c1,i,.,.,.,.,.,.,.
CCOc1cc(OCC)cc(C(=O)O)c1,.,.,.,0,.,.,.,.
CCOC(=O)N1CCN(C(=O)C(C)(C)Oc2ccc(Cl)cc2)CC1,i,-0.25,0,8,6,-2.6*,525,213
COc1ccc(OC)c(N=C2SCC(=O)N2Cc2ccccc2)c1,i,.,.,.,.,.,.,.
Cn1c(=O)oc2cc(S(=O)(=O)Nc3cccc(F)c3)ccc21,i,-0.58,-3,3,2,0.092,.,.
c1coc(CNc2nc(N3CCCCC3)nc3ccccc23)c1,.,2.7,0,31,71*,-1.5*,465,203
Cn1c(Cc2ccccc2)nnc1SCC(=O)c1ccc(Br)s1,i,-0.017,-3,1,-2,-1.7*,461*,257
CCN(CCCNC(=O)c1c(C)cc(=O)oc1C)c1ccccc1,i,0.53,3,-2,-3,-3.9*,530,246
CC(CN1CCCCC1)OC(=O)c1cc2ccccc2o1 (stereo not given),i,-1.1,-12,-13,-20,-4.7*,296*,252
